Published values gathered from unrelated publications.
Lines come from different studies, so protocols differ.
CA12: Carbonic anhydrase 12 (CA12, Homo sapiens, UniProt O43570)
GLP1R: Glucagon-like peptide 1 receptor (GLP1R, Homo sapiens, UniProt P43220)
ACE: Angiotensin-converting enzyme (ACE, Homo sapiens, UniProt P12821)
DRD3: D(3) dopamine receptor (DRD3, Homo sapiens, UniProt P35462)
GHSR: Growth hormone secretagogue receptor type 1 (GHSR, Homo sapiens, UniProt Q92847)
SLC6A3: Sodium-dependent dopamine transporter (SLC6A3, Homo sapiens, UniProt Q01959)

SMILES	target	test	conditions	endpoint	value
O=C(Nc1cccc(C(F)(F)F)c1)Nc1ccc2c(c1)C=CCP(=O)(O)O2	CA12	enzyme activity, inhibitor, stopped-flow		Ki	> 10 µM
CC[C@H](C)[C@H](NC(=O)[C@H](Cc1ccccc1)NC(=O)[C@H](CCC(N)=O)NC(=O)[C@H](CCCNC(=N)N)NC(=O)[C@@H](NC(=O)[C@H](C)NC(=O)[C@H](CCCCN)NC(=O)[C@H](CCCNC(=N)N)NC(=O)[C@H](CCC(=O)O)NC(=O)[C@H](CC(C)C)NC(=O)[C@H](CC(C)C)NC(=O)[C@H](CCC(=O)O)NC(=O)[C@H](CO)NC(=O)[C@H](Cc1c[nH]c2ccccc12)NC(=O)[C@H](CC(C)C)NC(=O)[C@H](CO)NC(=O)[C@@H](NC(=O)[C@H](Cc1ccccc1)NC(=O)[C@H](CCC(=O)O)NC(=O)[C@H](CC(C)C)NC(=O)[C@H](CCC(=O)O)NC(=O)CNC(=O)[C@@H]1CCCN1)[C@@H](C)O)C(C)C)C(=O)N[C@@H](CCC(=O)O)C(=O)N[C@@H](CC(=O)O)C(=O)N[C@@H](CC(C)C)C(=O)N[C@@H](CCCCN)C(=O)N[C@@H](CCCCN)C(=O)O	GLP1R	calcium signal, antagonist, fluorescence		IC50	0.874 µM
NC(=O)CC[C@H](N)C(=O)NCC(=O)NCC(=O)N[C@@H](CC(=O)O)C(=O)N[C@@H](Cc1ccccc1)C(=O)O	ACE	enzyme activity, inhibitor		IC50	~1090 µM
O=C(Nc1ccc2c(c1)C=CCP(=O)(O)O2)c1ccccc1I	CA12	enzyme activity, inhibitor, stopped-flow		Ki	0.0069 µM
CC(C)C[C@H](NC(=O)[C@H](CCC(=O)O)NC(=O)[C@H](C)NC(=O)[C@@H](NC(=O)[C@H](Cc1ccccc1)NC(=O)[C@H](CC(C)C)NC(=O)[C@H](CCCNC(=N)N)NC(=O)[C@H](C)NC(=O)[C@H](C)NC(=O)[C@H](CCCCN)NC(=O)[C@H](CCC(=O)O)NC(=O)[C@H](CO)NC(=O)[C@H](CC(C)C)NC(=O)[C@H](Cc1ccc(O)cc1)NC(=O)[C@H](CCC(=O)O)NC(=O)[C@H](CC(=O)O)NC(=O)[C@H](CC(C)C)NC(=O)[C@H](CC(C)C)NC(=O)[C@H](CCC(=O)O)NC(=O)[C@@H](NC(=O)[C@H](Cc1ccccc1)NC(=O)[C@H](CCC(=O)O)NC(=O)[C@H](CCC(=O)O)NC(=O)[C@H](CCC(=O)O)NC(=O)[C@H](C)NC(=O)[C@@H](N)CO)[C@@H](C)O)C(C)C)C(=O)N[C@@H](CCCCN)C(=O)N[C@@H](CCCCN)C(=O)O	GLP1R	calcium signal, antagonist, fluorescence		IC50	15.7 µM
Cc1[nH]c(C)c(S(=O)(=O)Nc2ccc(S(F)(F)(F)(F)F)cc2)c1C(=O)N1CCC(F)(F)C1	DRD3	β-arrestin recruitment, antagonist		IC50	2.3 µM
O=C(Nc1cccc(Cl)c1)Nc1ccc2c(c1)C=CCP(=O)(O)O2	CA12	enzyme activity, inhibitor, stopped-flow		Ki	> 10 µM
N#C[Se]CCCCOc1ccc2c(-c3ccccc3)cc(=O)oc2c1	CA12	enzyme activity, inhibitor, stopped-flow		Ki	0.296 µM
O=C(Nc1ccc(Br)cc1)Nc1ccc2c(c1)C=CCP(=O)(O)O2	CA12	enzyme activity, inhibitor, stopped-flow		Ki	> 10 µM
Cc1[nH]c(C)c(S(=O)(=O)Nc2ccc(S(F)(F)(F)(F)F)cc2)c1C(=O)N(C)C	DRD3	β-arrestin recruitment, antagonist		IC50	1.7 µM
CC(C)C[C@H](NC(=O)[C@@H](N)C(C)C)C(=O)N[C@@H](CO)C(=O)N1CCC[C@H]1C(=O)N[C@@H](CCC(N)=O)C(=O)O	ACE	enzyme activity, inhibitor, absorbance		IC50	105 µM
CC[C@H](C)[C@H](NC(=O)[C@H](C)NC(=O)[C@H](C)NC(=O)[C@H](CCC(=O)O)NC(=O)[C@H](CCCNC(=N)N)NC(=O)[C@H](CCC(=O)O)NC(=O)[C@H](CC(C)C)NC(=O)[C@H](CCSC)NC(=O)[C@H](CCCNC(=N)N)NC(=O)[C@H](CCCNC(=N)N)NC(=O)[C@H](CC(C)C)NC(=O)[C@H](Cc1c[nH]cn1)NC(=O)[C@H](CCC(=O)O)NC(=O)[C@@H]1CCCN1C(=O)[C@H](CO)NC(=O)[C@H](CC(C)C)NC(=O)[C@H](Cc1ccccc1)NC(=O)[C@H](Cc1ccc(O)cc1)NC(=O)[C@H](CO)NC(=O)CN)C(=O)N1CCC[C@H]1C(=O)N1CCC[C@H]1C(=O)N1CCC[C@H]1C(=O)N1CCC[C@H]1C(=O)N[C@H](C(=O)N1CCC[C@H]1C(=O)N1CCC[C@H]1C(=O)N[C@@H](CC(C)C)C(=O)O)C(C)C	GHSR	calcium signal, antagonist, fluorescence		IC50	1.37 µM
COC(=O)[C@H]1[C@@H](c2ccc(Cl)c(Cl)c2)C[C@@H]2CC[C@H]1N2CCCOCc1ccc2cc3ccccc3cc2c1	SLC6A3	ligand displacement, radioligand	pH 7.4	Ki	0.051 µM
CC(C)C[C@H](NC(=O)[C@@H](NC(=O)[C@@H](NC(=O)[C@@H]1CCCN1C(=O)[C@@H](N)CCC(=O)O)C(C)C)[C@@H](C)O)C(=O)N[C@H](C(=O)O)[C@@H](C)O	ACE	enzyme activity, inhibitor		IC50	~872 µM
O=C(Nc1ccccc1)Nc1ccc2c(c1)C=CCP(=O)(O)O2	CA12	enzyme activity, inhibitor, stopped-flow		Ki	> 10 µM
CCC(CNc1nc(-c2cn3ccnc3cc2C)nc2ccccc12)c1ccccc1 (stereo not drawn)	SLC6A3	transporter uptake, inhibitor, radiometric		IC50	9.86 µM
CC[C@H](C)[C@H](NC(=O)[C@H](C)NC(=O)[C@H](C)NC(=O)[C@H](CCC(=O)O)NC(=O)[C@H](CCCNC(=N)N)NC(=O)[C@H](C)NC(=O)[C@H](CC(C)C)NC(=O)[C@H](CC(C)C)NC(=O)[C@H](CCCNC(=N)N)NC(=O)[C@H](CCCNC(=N)N)NC(=O)[C@H](CCC(=O)O)NC(=O)[C@H](Cc1c[nH]cn1)NC(=O)[C@H](CCC(=O)O)NC(=O)[C@@H]1CCCN1C(=O)[C@H](CO)NC(=O)[C@H](CC(C)C)NC(=O)[C@H](Cc1ccccc1)NC(=O)[C@H](Cc1c[nH]c2ccccc12)NC(=O)[C@H](CO)NC(=O)CN)C(=O)N1CCC[C@H]1C(=O)N1CCC[C@H]1C(=O)N1CCC[C@H]1C(=O)N1CCC[C@H]1C(=O)N[C@H](C(=O)N1CCC[C@H]1C(=O)N1CCC[C@H]1C(=O)N[C@@H](CC(C)C)C(=O)O)C(C)C	GHSR	calcium signal, agonist, fluorescence		EC50	0.27 µM
O=C(Nc1ccc2c(c1)C=CCP(=O)(O)O2)c1ccc(F)cc1	CA12	enzyme activity, inhibitor, stopped-flow		Ki	0.004 µM
Cc1[nH]c(C)c(S(=O)(=O)Nc2ccc(S(F)(F)(F)(F)F)c(Cl)c2)c1C(=O)N1CCC(F)(F)C1	DRD3	β-arrestin recruitment, antagonist		IC50	1.1 µM
CC[C@H](C)[C@H](NC(=O)[C@H](C)NC(=O)[C@H](C)NC(=O)[C@H](CCC(=O)O)NC(=O)[C@H](CCCNC(=N)N)NC(=O)[C@H](C)NC(=O)[C@H](CC(C)C)NC(=O)[C@H](CC(C)C)NC(=O)[C@H](CCCNC(=N)N)NC(=O)[C@H](CCCNC(=N)N)NC(=O)[C@H](C)NC(=O)[C@H](Cc1c[nH]cn1)NC(=O)[C@H](CCC(=O)O)NC(=O)[C@@H]1CCCN1C(=O)[C@H](CO)NC(=O)[C@H](CC(C)C)NC(=O)[C@H](Cc1ccccc1)NC(=O)[C@H](Cc1c[nH]c2ccccc12)NC(=O)[C@H](CO)NC(=O)CN)C(=O)N1CCC[C@H]1C(=O)N1CCC[C@H]1C(=O)N1CCC[C@H]1C(=O)N1CCC[C@H]1C(=O)N[C@H](C(=O)N1CCC[C@H]1C(=O)N1CCC[C@H]1C(=O)N1CCC[C@H]1C(=O)O)C(C)C	GHSR	calcium signal, agonist, fluorescence		EC50	0.19 µM
CCCCC1CNC2CCc3ccc(OC)cc3C12 (racemic)	DRD3	ligand displacement, radioligand		Ki	5.03 µM
